Test results reported in ChEMBL document CHEMBL1132564, “Antitumor benzothiazoles. 7. Synthesis of 2-(4-acylaminophenyl)benzothiazoles and investigations into the role of acetylation in the antitumor activities of the parent amines” (J Med Chem, 1999).

Assays:
[1] = system: MCF7; assay: In vitro antitumor activity against MCF-7 carcinoma cell line.; format: functional, cell-based; details: Homo sapiens
Summary of the method: (§1)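 MTT assay, 7-day format: 250–300 cells/well, adhered 24 h drug-free, then compound 1 pM–100 μM (n = 8), final DMSO <0.25%; RPMI 1640/10% FCS, 37 °C, 5% CO2. MTT added after exposure, 4 h, formazan dissolved in DMSO–glycine (4:1), absorbance 550 nm.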

[2] = system: MDA-MB-468; assay: In vitro antitumor activity against MDA-468 carcinoma cell line.; format: functional, cell-based; details: Homo sapiens; summary of the method: as §1
[3] = system: NCI; assay: In vitro antitumor activity against carcinoma cell lines by 2-day assay; format: functional, Homo sapiens
Summary of the method: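 NCI panel sulforhodamine B assay: line-specific seeding, 24 h drug-free, then five 10-fold dilutions (top 10^-4 M) for 2 days; growth inhibition from protein-stain optical density change; mean log GI50 across panel.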

[4] = system: NCI; assay: In vitro antitumor activity against carcinoma cell lines by 6-day assay; format: functional, Homo sapiens
Summary of the method: (§2)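 NCI 60-cell-line panel, sulforhodamine B protein stain. Seeding density set per line's growth; 24 h drug-free incubation, then test agent at five 10-fold dilutions up to 10^-4 M for 6 days of exposure. Growth inhibition derived from change in protein-stain optical density; log GI50 reported.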

[5] = system: Homo sapiens; assay: In vitro concentration to reduce colony formation of human tumor xenografts to 30% of the control; format: functional
Summary of the method: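 Clonogenic colony-formation assay using cells from 22 human tumor xenografts, tested at 0.1, 1.0 and 10 μg/mL; colony inhibition expressed as T/C, with T/C < 30% scored active; IC70 concentration reported.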

[6] = system: SK-OV-3; assay: In vitro antitumor activity against Ovarian cancer SK-OV-3 cell lines by 6-day assay; format: functional; details: Homo sapiens, SK-OV-3, 144 h; summary of the method: as §2
[7] = system: UACC-62; assay: In vitro antitumor activity against melanoma UACC-62 cell lines by 6-day assay; format: functional; details: Homo sapiens, UACC-62, 144 h; summary of the method: as §2
[8] = system: MOLT-4; assay: In vitro antitumor activity against Leukemia MOLT-4 cell lines by 6-day assay; format: functional; details: Homo sapiens, MOLT-4, 144 h; summary of the method: as §2
[9] = system: RXF 393; assay: In vitro antitumor activity against Renal cancer RXF393 cell lines by 6-day assay; format: functional; details: Homo sapiens, RXF 393, 144 h; summary of the method: as §2
[10] = system: OVCAR-5; assay: In vitro antitumor activity against Ovarian cancer OVCAR-5 cell lines by 6-day assay; format: functional; details: Homo sapiens, OVCAR-5, 144 h; summary of the method: as §2
[11] = system: SN12C; assay: In vitro antitumor activity against Renal cancer SN12C cell lines by 6-day assay; format: functional; details: Homo sapiens, 144 h; summary of the method: as §2
[12] = system: SF-295; assay: In vitro antitumor activity against CNS cancer SF-295 cell lines by 6-day assay; format: functional; details: Homo sapiens, SF-295, 144 h; summary of the method: as §2
[13] = system: COLO 205; assay: In vitro antitumor activity against colon cancer COLO 205 cell lines by 6-day assay; format: functional; details: Homo sapiens, COLO 205, 144 h; summary of the method: as §2
[14] = system: M14; assay: In vitro antitumor activity against melanoma M14 cell lines by 6-day assay; format: functional; details: Homo sapiens, M14, 144 h; summary of the method: as §2
[15] = system: A498; assay: In vitro antitumor activity against Renal cancer A498 cell lines by 6-day assay; format: functional; details: Homo sapiens, A498, 144 h; summary of the method: as §2
[16] = system: RPMI-8226; assay: In vitro antitumor activity against Leukemia RPMI-8226 cell lines by 6-day assay; format: functional; details: Homo sapiens, RPMI-8226, 144 h; summary of the method: as §2
[17] = system: HCT-15; assay: In vitro antitumor activity against colon cancer HCT-15 cell lines by 6-day assay; format: functional; details: Homo sapiens, HCT-15, 144 h; summary of the method: as §2
[18] = system: U-251; assay: In vitro antitumor activity against CNS cancer U251 cell lines by 6-day assay; format: functional; details: Homo sapiens, U-251, 144 h; summary of the method: as §2
[19] = system: HOP-92; assay: In vitro antitumor activity against Non-small cell lung cancer HOP92 cell lines by 6-day assay; format: functional; details: Homo sapiens, HOP-92, 144 h; summary of the method: as §2
[20] = system: MDA-MB-435; assay: In vitro antitumor activity against Breast cancer MDA-MB-435 cell lines by 6-day assay; format: functional; details: Homo sapiens, MDA-MB-435, 144 h; summary of the method: as §2
[21] = system: UO-31; assay: In vitro antitumor activity against Renal cancer UO-31 cell lines by 6-day assay; format: functional; details: Homo sapiens, UO-31, 144 h; summary of the method: as §2
[22] = system: HCC 2998; assay: In vitro antitumor activity against colon cancer HCC2998 cell lines by 6-day assay; format: functional; details: Homo sapiens, HCC 2998, 144 h; summary of the method: as §2
[23] = system: UACC-257; assay: In vitro antitumor activity against melanoma UACC-257 cell lines by 6-day assay; format: functional; details: Homo sapiens, UACC-257, 144 h; summary of the method: as §2
[24] = system: HL-60; assay: In vitro antitumor activity against Leukemia HL-60(TB) cell lines by 6-day assay; format: functional; details: Homo sapiens, HL-60, 144 h
Summary of the method: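 NCI 60-line panel screen using a sulforhodamine B protein-stain read-out. Seeding density is set by each line's growth. After a 24-h drug-free period, compound is added at five 10-fold dilutions up to 10^-4 M. Exposure lasts 6 days, and growth inhibition (GI50) is taken from the change in stain optical density.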

[25] = system: NCI-H322M; assay: In vitro antitumor activity against Non-small cell lung cancer NCI-H322M cell lines by 6-day assay; format: functional; details: Homo sapiens, 144 h; summary of the method: as §2
[26] = system: CAKI-1; assay: In vitro antitumor activity against Renal cancer CAKI-1 cell lines by 6-day assay; format: functional; details: Homo sapiens, CAKI-1, 144 h; summary of the method: as §2
[27] = system: MDA-N; assay: In vitro antitumor activity against Breast cancer MDA-N cell lines by 6-day assay; format: functional; details: Homo sapiens, 144 h; summary of the method: as §2
[28] = system: KM12; assay: In vitro antitumor activity against colon cancer KM12 cell lines by 6-day assay; format: functional; details: Homo sapiens, KM12, 144 h; summary of the method: as §2
[29] = system: SNB-75; assay: In vitro antitumor activity against CNS cancer SNB-75 cell lines by 6-day assay; format: functional; details: Homo sapiens, SNB-75, 144 h; summary of the method: as §2
[30] = system: DU-145; assay: In vitro antitumor activity against Prostate cancer DU145 cell lines by 6-day assay; format: functional; details: Homo sapiens, DU-145, 144 h; summary of the method: as §2
[31] = system: HT-29; assay: In vitro antitumor activity against colon cancer HT-29 cell lines by 6-day assay; format: functional; details: Homo sapiens, HT-29, 144 h; summary of the method: as §2
[32] = system: NCI-H23; assay: In vitro antitumor activity against Non-small cell lung cancer NCI-H23 cell lines by 6-day assay; format: functional; details: Homo sapiens, NCI-H23, 144 h; summary of the method: as §2
[33] = system: BT-549; assay: In vitro antitumor activity against Breast cancer BT-549 cell lines by 6-day assay; format: functional; details: Homo sapiens, BT-549, 144 h; summary of the method: as §2
[34] = system: SK-MEL-5; assay: In vitro antitumor activity against melanoma SK-MEL-5 cell lines by 6-day assay; format: functional; details: Homo sapiens, SK-MEL-5, 144 h; summary of the method: as §2
[35] = system: ACHN; assay: In vitro antitumor activity against Renal cancer ACHN cell lines by 6-day assay; format: functional; details: Homo sapiens, 144 h; summary of the method: as §2
[36] = system: TK-10; assay: In vitro antitumor activity against Renal cancer TK-10 cell lines by 6-day assay; format: functional; details: Homo sapiens, TK-10, 144 h; summary of the method: as §2
[37] = system: A549; assay: In vitro antitumor activity against Non-small cell lung cancer A549/ATCC cell lines by 6-day assay; format: functional; details: Homo sapiens, A549, 144 h; summary of the method: as §2
[38] = system: HCT-116; assay: In vitro antitumor activity against colon cancer HCT116 cell lines by 6-day assay; format: functional; details: Homo sapiens, HCT-116, 144 h; summary of the method: as §2
[39] = system: SW-620; assay: In vitro antitumor activity against colon cancer SW-620 cell lines by 6-day assay; format: functional; details: Homo sapiens, SW-620, 144 h; summary of the method: as §2
[40] = system: EKVX; assay: In vitro antitumor activity against Non-small cell lung cancer EKVX cell lines by 6-day assay; format: functional; details: Homo sapiens, 144 h; summary of the method: as §2
[41] = system: SR; assay: In vitro antitumor activity against Leukemia SR cell lines by 6-day assay; format: functional; details: Homo sapiens, 144 h; summary of the method: as §2
[42] = system: 786-0; assay: In vitro antitumor activity against Renal cancer 786-0 cell lines by 6-day assay; format: functional; details: Homo sapiens, 786-0, 144 h; summary of the method: as §2
[43] = system: SNB-19; assay: In vitro antitumor activity against CNS cancer SNB-19 cell lines by 6-day assay; format: functional; details: Homo sapiens, SNB-19, 144 h; summary of the method: as §2
[44] = system: IGROV-1; assay: In vitro antitumor activity against Ovarian cancer IGROV1 cell lines by 6-day assay; format: functional; details: Homo sapiens, IGROV-1, 144 h; summary of the method: as §2
[45] = system: SF-268; assay: In vitro antitumor activity against CNS cancer SF-268 cell lines by 6-day assay; format: functional; details: Homo sapiens, SF-268, 144 h; summary of the method: as §2
[46] = system: CCRF-CEM; assay: In vitro antitumor activity against Leukemia CCRF-CEM cell lines by 6-day assay; format: functional; details: Homo sapiens, 144 h; summary of the method: as §2
[47] = system: OVCAR-8; assay: In vitro antitumor activity against Ovarian cancer OVCAR-8 cell lines by 6-day assay; format: functional; details: Homo sapiens, OVCAR-8, 144 h; summary of the method: as §2
[48] = system: K562; assay: In vitro antitumor activity against Leukemia K-562 cell lines by 6-day assay; format: functional; details: Homo sapiens, K562, 144 h; summary of the method: as §2
[49] = system: SK-MEL-28; assay: In vitro antitumor activity against melanoma SK-MEL-28 cell lines by 6-day assay; format: functional; details: Homo sapiens, SK-MEL-28, 144 h; summary of the method: as §2

Nc1ccc(-c2nc3ccccc3[nH]2)cc1
IC50 [1]: > 10 µM | IC50 [2]: > 1 µM

Nc1ccc(-c2nc3ccccc3o2)cc1
IC50 [1]: > 0.1 µM | Mean log GI50 [3]: -4.26 M | IC50 [2]: > 1 µM

Cc1cc(-c2nc3ccccc3s2)ccc1N
IC50 [1]: < 0.001 µM | Mean log GI50 [3]: -4.61 M | IC50 [2]: < 0.001 µM | Mean log GI50 [4]: -5.05 M | Mean IC70 [5]: 6.9 µg/mL

Nc1ccc(-c2nc3ccccc3s2)cc1Br
GI50 [6]: 58.9 µM | GI50 [7]: < 0.01 µM | GI50 [8]: 46.8 µM | IC50 [1]: < 0.001 µM | GI50 [9]: 40.7 µM | GI50 [10]: < 0.01 µM | GI50 [11]: > 100 µM | GI50 [12]: 42.7 µM | GI50 [13]: < 0.01 µM | Mean log GI50 [3]: -4.67 M | GI50 [14]: 64.6 µM | GI50 [15]: 0.191 µM | GI50 [16]: > 100 µM | GI50 [17]: 31.6 µM | GI50 [18]: 37.2 µM | GI50 [19]: 40.7 µM | GI50 [20]: 97.7 µM | GI50 [21]: 32.4 µM | GI50 [22]: < 0.01 µM | GI50 [23]: < 0.01 µM | GI50 [24]: 9.55 µM | GI50 [25]: > 100 µM | GI50 [26]: > 100 µM | GI50 [27]: > 100 µM | GI50 [28]: 69.2 µM | GI50 [29]: > 100 µM | GI50 [30]: > 100 µM | GI50 [31]: 24.5 µM | GI50 [32]: 28.8 µM | IC50 [2]: < 0.001 µM | GI50 [33]: 57.5 µM | GI50 [34]: 15.8 µM | GI50 [35]: 44.7 µM | GI50 [36]: < 0.01 µM | GI50 [37]: > 100 µM | GI50 [38]: < 0.01 µM | Mean log GI50 [4]: -5.01 M | GI50 [39]: 45.7 µM | GI50 [40]: 81.3 µM | GI50 [41]: 47.9 µM | GI50 [42]: 66.1 µM | GI50 [43]: 47.9 µM | GI50 [44]: < 0.01 µM | GI50 [45]: 34.7 µM | GI50 [46]: 40.7 µM | GI50 [47]: 43.7 µM | GI50 [48]: > 100 µM | GI50 [49]: > 100 µM

Nc1ccc(-c2nc3ccccc3s2)cc1Cl
IC50 [1]: < 0.001 µM | Mean log GI50 [3]: -4.75 M | IC50 [2]: < 0.001 µM | Mean log GI50 [4]: -5.26 M

CC(=O)Nc1ccc(-c2nc3ccccc3s2)cc1[N+](=O)[O-]
IC50 [1]: > 1 µM | IC50 [2]: > 1 µM
